In ChEMBL document CHEMBL1138747, “Synthesis and structure--activity relationship in a class of indolebutylpiperazines as dual 5-HT(1A) receptor agonists and serotonin reuptake inhibitors” (J Med Chem, 2004):
Values joined by “and” are separate entries in the source; they are usually repeats but may differ in a detail not shown here. Equal values may be shown once.

Experiments:
[1] = molecular target: T1, Serotonin 3 (5-HT3) receptor (Rattus norvegicus, UniProt P35563+Q9JJ16); assay: Inhibition against rat hydroxytryptamine 3 receptor; type: protein-complex assay
T1 sequence (P35563 whole entry): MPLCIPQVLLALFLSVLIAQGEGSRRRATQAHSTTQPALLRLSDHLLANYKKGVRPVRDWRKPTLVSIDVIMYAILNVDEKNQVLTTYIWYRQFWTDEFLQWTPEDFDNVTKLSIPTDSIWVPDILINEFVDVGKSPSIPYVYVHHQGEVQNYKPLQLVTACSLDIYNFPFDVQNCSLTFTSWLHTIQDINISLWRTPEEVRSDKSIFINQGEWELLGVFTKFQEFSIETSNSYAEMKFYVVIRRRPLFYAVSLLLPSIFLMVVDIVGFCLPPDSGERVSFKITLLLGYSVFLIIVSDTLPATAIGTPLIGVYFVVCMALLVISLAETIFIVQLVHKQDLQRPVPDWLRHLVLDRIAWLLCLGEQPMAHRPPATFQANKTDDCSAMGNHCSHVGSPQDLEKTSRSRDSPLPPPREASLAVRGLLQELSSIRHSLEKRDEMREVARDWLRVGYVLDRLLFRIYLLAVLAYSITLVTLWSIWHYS
T1 sequence (Q9JJ16 whole entry): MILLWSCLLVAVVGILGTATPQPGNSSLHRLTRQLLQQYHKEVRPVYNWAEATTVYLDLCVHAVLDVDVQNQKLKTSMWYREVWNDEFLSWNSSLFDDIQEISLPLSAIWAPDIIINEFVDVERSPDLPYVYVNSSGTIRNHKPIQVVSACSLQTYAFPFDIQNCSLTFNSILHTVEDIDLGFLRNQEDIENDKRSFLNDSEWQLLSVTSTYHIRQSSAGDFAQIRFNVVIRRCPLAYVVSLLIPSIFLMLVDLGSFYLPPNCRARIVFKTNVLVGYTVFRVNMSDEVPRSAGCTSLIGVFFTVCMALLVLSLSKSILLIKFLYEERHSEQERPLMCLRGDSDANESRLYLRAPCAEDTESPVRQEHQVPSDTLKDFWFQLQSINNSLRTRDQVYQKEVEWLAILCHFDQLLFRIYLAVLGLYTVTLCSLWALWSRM

D(2) dopamine receptor = D(2) dopamine receptor (Rattus norvegicus, UniProt P61169); assay: Displacement of [3H]spiperone from dopamine D2 receptor of rat striatal membranes; type: cell membranes, Membrane
D(2) dopamine receptor, sequence (P61169 whole entry): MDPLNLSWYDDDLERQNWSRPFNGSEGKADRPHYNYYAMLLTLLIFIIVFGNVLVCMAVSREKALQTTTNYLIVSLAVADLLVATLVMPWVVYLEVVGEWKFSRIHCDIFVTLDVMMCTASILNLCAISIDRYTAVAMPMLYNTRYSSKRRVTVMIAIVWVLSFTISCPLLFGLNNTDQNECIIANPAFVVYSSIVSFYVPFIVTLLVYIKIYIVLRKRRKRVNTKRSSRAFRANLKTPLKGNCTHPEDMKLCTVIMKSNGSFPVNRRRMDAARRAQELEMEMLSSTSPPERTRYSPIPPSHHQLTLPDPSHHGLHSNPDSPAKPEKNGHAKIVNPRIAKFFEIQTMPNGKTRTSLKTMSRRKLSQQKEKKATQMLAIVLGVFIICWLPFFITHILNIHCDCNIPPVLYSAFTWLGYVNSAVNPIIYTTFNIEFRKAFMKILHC
Procedure, shortened: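 IC50 from 5–10 compound concentrations, each in triplicate, taken as the concentration (nM) giving 50% inhibition of specific radioligand binding.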

[2] = molecular target: T2, Adrenergic receptor alpha-2 (Homo sapiens, UniProt P08913+P18825+P18089); assay: Inhibition of alpha-2-adrenergic receptor; type: protein assay
T2 sequence (P08913 whole entry): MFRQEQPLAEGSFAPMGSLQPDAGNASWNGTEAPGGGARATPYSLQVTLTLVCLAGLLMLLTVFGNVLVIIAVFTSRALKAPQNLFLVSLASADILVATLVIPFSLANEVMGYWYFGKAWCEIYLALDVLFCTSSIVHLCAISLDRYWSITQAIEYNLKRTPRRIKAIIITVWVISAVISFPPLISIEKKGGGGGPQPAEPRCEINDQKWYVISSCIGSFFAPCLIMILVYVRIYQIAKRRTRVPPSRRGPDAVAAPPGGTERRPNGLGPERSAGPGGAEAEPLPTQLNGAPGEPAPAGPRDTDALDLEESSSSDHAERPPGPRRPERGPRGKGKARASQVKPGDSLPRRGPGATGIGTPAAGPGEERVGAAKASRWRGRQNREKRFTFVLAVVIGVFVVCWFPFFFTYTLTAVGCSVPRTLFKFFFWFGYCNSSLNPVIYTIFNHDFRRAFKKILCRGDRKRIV
T2 sequence (P18825 whole entry): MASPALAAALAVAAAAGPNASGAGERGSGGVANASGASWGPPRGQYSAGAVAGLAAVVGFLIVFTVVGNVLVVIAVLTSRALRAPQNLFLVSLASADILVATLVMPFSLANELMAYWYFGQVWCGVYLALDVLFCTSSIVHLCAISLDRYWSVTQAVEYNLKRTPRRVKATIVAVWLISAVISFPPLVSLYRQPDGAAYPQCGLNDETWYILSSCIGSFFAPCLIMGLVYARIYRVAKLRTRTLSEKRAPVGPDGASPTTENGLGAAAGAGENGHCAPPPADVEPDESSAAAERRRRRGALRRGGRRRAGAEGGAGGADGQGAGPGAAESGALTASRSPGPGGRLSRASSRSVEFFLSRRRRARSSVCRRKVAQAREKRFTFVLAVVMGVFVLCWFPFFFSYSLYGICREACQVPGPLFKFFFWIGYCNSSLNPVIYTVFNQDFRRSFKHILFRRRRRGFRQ
T2 sequence (P18089 whole entry): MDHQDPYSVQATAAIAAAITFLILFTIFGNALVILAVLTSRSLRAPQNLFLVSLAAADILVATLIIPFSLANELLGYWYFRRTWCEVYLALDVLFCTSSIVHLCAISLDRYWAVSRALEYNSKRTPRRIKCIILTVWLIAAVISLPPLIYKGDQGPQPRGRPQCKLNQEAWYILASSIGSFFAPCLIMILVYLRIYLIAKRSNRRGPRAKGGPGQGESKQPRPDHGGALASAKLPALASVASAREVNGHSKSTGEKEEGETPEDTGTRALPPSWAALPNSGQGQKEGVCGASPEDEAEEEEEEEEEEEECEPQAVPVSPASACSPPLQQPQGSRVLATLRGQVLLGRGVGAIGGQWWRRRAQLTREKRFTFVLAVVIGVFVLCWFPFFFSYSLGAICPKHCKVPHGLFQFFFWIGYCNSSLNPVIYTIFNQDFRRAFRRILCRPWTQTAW

[3] = molecular target: 5-hydroxytryptamine receptor 2A (Rattus norvegicus, UniProt P14842); assay: Inhibition of rat hydroxytryptamine 2A receptor
5-hydroxytryptamine receptor 2A, sequence (P14842 whole entry): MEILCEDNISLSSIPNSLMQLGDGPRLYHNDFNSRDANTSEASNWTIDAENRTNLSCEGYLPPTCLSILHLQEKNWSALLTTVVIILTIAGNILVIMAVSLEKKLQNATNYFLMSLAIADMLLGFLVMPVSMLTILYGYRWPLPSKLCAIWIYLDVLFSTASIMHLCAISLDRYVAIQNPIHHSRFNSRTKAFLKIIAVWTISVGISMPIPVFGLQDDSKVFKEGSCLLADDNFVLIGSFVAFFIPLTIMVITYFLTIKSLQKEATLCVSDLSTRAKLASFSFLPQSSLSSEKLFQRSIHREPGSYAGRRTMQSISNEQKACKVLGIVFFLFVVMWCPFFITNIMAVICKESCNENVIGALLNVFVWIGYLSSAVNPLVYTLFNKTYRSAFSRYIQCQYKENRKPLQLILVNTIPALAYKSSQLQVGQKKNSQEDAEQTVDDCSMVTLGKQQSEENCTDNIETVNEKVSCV

D(4) dopamine receptor = molecular target: T3, D(4) dopamine receptor (Rattus norvegicus, UniProt P30729); assay: Inhibition of rat dopamine D4 receptor
T3 sequence (P30729 whole entry): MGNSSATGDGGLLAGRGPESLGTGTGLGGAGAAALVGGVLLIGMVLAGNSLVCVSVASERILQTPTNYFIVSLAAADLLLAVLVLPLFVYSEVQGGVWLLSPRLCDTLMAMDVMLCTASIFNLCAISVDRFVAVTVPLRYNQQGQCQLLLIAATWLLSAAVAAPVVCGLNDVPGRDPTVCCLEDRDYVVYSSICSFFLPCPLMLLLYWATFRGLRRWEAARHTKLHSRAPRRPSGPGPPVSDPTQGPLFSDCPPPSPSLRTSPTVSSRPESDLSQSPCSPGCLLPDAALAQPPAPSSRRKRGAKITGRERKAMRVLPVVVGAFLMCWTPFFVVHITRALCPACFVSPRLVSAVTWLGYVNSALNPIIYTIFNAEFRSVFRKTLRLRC

Rattus norvegicus = assay: Dose required to inhibit ultrasonic vocalisation on subcutaneous administered; type: functional; settings: sc, read-out: ID50 (the source's name)
Procedure, shortened: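 Rat ultrasonic vocalization test. In a priming session, up to 10 grid-floor shocks were given (1.8 mA, 0.3 s, 20 s apart). Rats not vocalizing on three consecutive trials were excluded. Next day, rats were tested 2 h after dosing: five shocks, then vocalization duration recorded over 3 min. ID50 (dose for half-maximal inhibition) came from dose–response curves.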

[4] = Inhibition of histamine H2 receptor

IC50 [1]: 4300 nM | IC50 (D(2) dopamine receptor): 95 nM and 666 nM | IC50 [2]: 6000 nM | IC50 [3]: 1510 nM | IC50 (D(4) dopamine receptor): 3400 nM | IC50 [4]: > 1000 nM
Structure (SMILES): N#Cc1ccc2[nH]cc(CCCCN3CCN(c4ccc5oc(C(N)=O)cc5c4)CC3)c2c1 [VILAZODONE]
ED50 (Rattus norvegicus): 4 mg/kg
